Data on ten molecules can be found in ChEMBL document CHEMBL1144729, “N-pyridin-3-yl- and N-quinolin-3-yl-benzamides: modulators of human vanilloid receptor 1 (TRPV1)” (Bioorg Med Chem Lett, 2008).

Data set [1] deals with T1, Transient receptor potential cation channel subfamily V member 1 (Homo sapiens, UniProt Q8NER1). Nature of the data set: Displacement of [3H]RTX from human TRPV1 receptor expressed in HEK293 cells. Type of data set: cell-based. In short, it runs like this:
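Membranes from HEK293 stably expressing human TRPV1, prepared by homogenisation and differential centrifugation. Binding buffer: 20 mM Hepes pH 7.4, 5.8 mM NaCl, 320 mM sucrose, 2 mM MgCl2, 0.75 mM CaCl2, 5 mM KCl. Incubated 60 min at 37 °C with 0.3–0.6 nM [3H]-RTX. Cooled on ice, alpha-acid glycoprotein added, pellet counted by scintillation. Nonspecific binding defined with 200 nM unlabeled RTX.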
A general note: Loss of bound radioactivity is the signal in a displacement assay; it reports binding, not function.

Data set [2] has as its target T1, Transient receptor potential cation channel subfamily V member 1. Kind of data set: Activity at human TRPV1 in HEK cells assessed by measuring capsaicin-induced calcium level by FLIPR technology. Type of data set: cell-based, HEK293. The gist of the method:
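Stably transfected hTRPV1/HEK cells plated on poly-D-lysine and used 2 days later. Loaded with Fluo-3/AM for 1 h, then given a single concentration of compound. Antagonist potency protocol taken from earlier work.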

For data set [3], the system named is Rattus norvegicus. Nature of the data set: Reversal of CFA-induced thermal hyperalgesia in Sprague-Dawley rat at 30 mg/kg, po. Type of data set: functional. In short, it runs like this:
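Thermal hyperalgesia induced by CFA injection in Sprague–Dawley rats. Radiant-heat withdrawal latency measured on a warm glass surface after about 10 min acclimation, before and 24 h after CFA. Single oral dose given, latencies reassessed at 100 min post-dose and compared with vehicle. Analysis by two-way ANOVA with Bonferroni post hoc test, p < 0.05.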

A short description of data set [4]: Clearance in Sprague-Dawley rat. Conditions: in vivo. The format is ADME, organism-based. The gist of the method:
(§1)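 Pharmacokinetics measured in male Sprague–Dawley rats after intravenous and oral dosing.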

A short description of data set [5]: Metabolic stability in human liver microsomes after 15 mins. The following applies: read-out: Stability. Type of data set: ADME, Microsome. In short, it runs like this: (§2)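 Compound incubated with rat or human liver microsomes. Percent of parent remaining measured after 15 min.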
For orientation: Liver microsomes are a subcellular fraction often used to study metabolism.

Data set [6] is described as follows: Metabolic stability in rat liver microsomes after 15 mins. The following applies: read-out: Stability. Type of data set: ADME, Microsome. In short, it runs like this: as §2
Data set [7] can be described thus: Oral bioavailability in Sprague-Dawley rat. Type of data set: ADME, organism-based. The following applies: in vivo. In short, it runs like this: as §1
The nature of data set [8]: Elimination half life in Sprague-Dawley rat. The format is ADME, organism-based. The following applies: in vivo. The gist of the method: as §1

T1 sequence (Q8NER1 whole entry): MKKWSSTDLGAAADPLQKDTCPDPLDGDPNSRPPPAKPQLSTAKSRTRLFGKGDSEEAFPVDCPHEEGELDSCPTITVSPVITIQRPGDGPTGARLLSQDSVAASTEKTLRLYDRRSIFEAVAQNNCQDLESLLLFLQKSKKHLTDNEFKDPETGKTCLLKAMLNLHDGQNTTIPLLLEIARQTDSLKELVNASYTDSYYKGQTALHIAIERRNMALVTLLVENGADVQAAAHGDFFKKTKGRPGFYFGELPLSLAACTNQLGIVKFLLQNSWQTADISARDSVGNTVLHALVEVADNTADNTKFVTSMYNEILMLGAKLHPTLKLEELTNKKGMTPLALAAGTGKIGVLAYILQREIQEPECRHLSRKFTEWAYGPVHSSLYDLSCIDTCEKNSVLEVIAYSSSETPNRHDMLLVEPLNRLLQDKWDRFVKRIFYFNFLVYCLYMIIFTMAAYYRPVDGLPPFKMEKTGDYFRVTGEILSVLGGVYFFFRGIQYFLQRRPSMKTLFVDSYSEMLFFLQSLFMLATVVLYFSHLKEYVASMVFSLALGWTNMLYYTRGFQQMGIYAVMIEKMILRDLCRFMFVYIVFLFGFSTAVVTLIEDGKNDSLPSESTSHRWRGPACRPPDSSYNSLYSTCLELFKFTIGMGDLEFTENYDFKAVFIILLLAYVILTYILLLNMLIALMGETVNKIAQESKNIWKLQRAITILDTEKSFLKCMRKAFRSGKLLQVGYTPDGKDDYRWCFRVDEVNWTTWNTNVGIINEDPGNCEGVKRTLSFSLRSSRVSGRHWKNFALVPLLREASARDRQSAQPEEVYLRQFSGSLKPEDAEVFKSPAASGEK

One may read the Ki as a measure of affinity in units of concentration, obtained from inhibition or displacement. High values mean a looser hold on the target, low ones a stronger hold on the target. `CCCCCCCCN(C)c1ccc(C(=O)Nc2cnc3ccccc3c2)cc1` displayed an inhibition constant (Ki) in data set [1] of 15 nM.
For orientation: EC50 means the concentration giving half of the maximal effect. Take `CCCCCCCCCCc1ccc(C(=O)Nc2cccnc2)cc1`: in data set [1], the inhibition constant Ki turned out to be 607 nM. The EC50 in data set [2] is > 30000 nM.
What is called clearance is the rate of elimination divided by the concentration. Higher therefore signals a high capacity for elimination. What is called bioavailability is the share of a dose that reaches the circulation, judged against a reference dose that is usually intravenous. Read a high bioavailability as much systemic uptake. The half-life is the time needed for the level to fall by half in the phase considered. Low readings indicate fast loss, high ones slow loss. For the molecule `CN(c1ccc(C(=O)Nc2cnc3ccccc3c2)cc1)C1CCCCC1`, the Activity in data set [3] is > 80%. This molecule registered a clearance in data set [4] of 20 mL/min/kg. In addition, the remaining at 0.25 h stood at 25% in data set [5] and 45% in data set [6]. The same molecule came in with a bioavailability in data set [7] of 70%. In data set [8], the half-life came out at 1.67 h.
In general, IC50 refers to the point on the concentration scale where inhibition reaches its midpoint. With `CCCCN(C)c1ccc(C(=O)Nc2cnc3ccccc3c2)cc1`, in data set [2], the half-maximal inhibitory concentration (IC50) worked out at 66 nM.
With `CN(CC1CCCCC1)c1ccc(C(=O)Nc2cnc3ccccc3c2)cc1`, in data set [1], the Ki stood at 16 nM. Moreover, in data set [2], the IC50 was 170 nM.
For the molecule `CCCCCc1ccc(CC(=O)Nc2cccnc2)cc1`, the Ki in data set [1] stood at 7260 nM. Besides, in data set [2], the EC50 was > 5000 nM.
Turning to `CCCc1ccc(C(=O)Nc2cnc3ccccc3c2)cc1`, in data set [1], the inhibition constant Ki was determined as 60 nM. For the same molecule, the IC50 in data set [2] was determined as 130 nM.
For `CCCCCCCc1ccc(C(=O)Nc2cnc3ccccc3c2)cc1`, in that order: 3520 nM and > 30000 nM.
For the molecule `CCCCCc1ccc(NC(=O)c2cccnc2)cc1`, the Ki in data set [1] is > 3000 nM. Moreover, the EC50 in data set [2] was > 5000 nM.
Regarding `CCCCc1ccc(C(=O)Nc2cnc3ccccc3c2)cc1`, the affinity in data set [1], expressed as Ki, was 53 nM. For the same molecule, in data set [2], the half-maximal inhibitory concentration (IC50) is 230 nM.
